# Measured values from ChEMBL document CHEMBL4311940, “Design, Synthesis, and Biological Evaluation of 4-Methyl Quinazoline Derivatives as Anticancer Agents Simultaneously Targeting Phosphoinositide 3-Kinases and Histone Deacetylases” (J Med Chem, 2019).
# Active and inactive are the calls of the source. No cut-off for these calls is given here.
# Legend:
# HCT-116 [1] = experiment: Antiproliferative activity against human HCT116 cells after 96 hrs by MTT assay; type: functional, cell-based; details: HCT-116, 96 h
# Histone deacetylase 1 = Histone deacetylase 1 (Homo sapiens, UniProt Q13547); experiment: Inhibition of recombinant C-terminal His/FLAG-tagged HDAC1 (unknown origin) expressed in baculovirus infected Sf9 insect cells using Ac-peptide as substrate preincubated for 15 mins followed by substrate addition and measured after 1 hr
# [2] = target: Phosphatidylinositol 4,5-bisphosphate 3-kinase catalytic subunit alpha isoform (Homo sapiens, UniProt P42336); experiment: Inhibition of recombinant human PI3Kalpha using PIP2 as substrate incubated for 1 hr by kinase-glo assay
# HCT-116 [3] = experiment: Induction of apoptosis in human HCT116 cells assessed as live cells at 500 nM after 48 hrs by Annexin V-FITC/propidium iodide staining-based flow cytometric analysis (reference value: 89.6%); type: functional
# HCT-116 [4] = experiment: Induction of apoptosis in human HCT116 cells assessed as early apoptotic cells at 500 nM after 48 hrs by Annexin V-FITC/propidium iodide staining-based flow cytometric analysis (reference value: 1.33%); type: functional
# HCT-116 [5] = experiment: Induction of apoptosis in human HCT116 cells assessed as late apoptotic cells at 500 nM after 48 hrs by Annexin V-FITC/propidium iodide staining-based flow cytometric analysis (reference value: 3.87%); type: functional
# HCT-116 [6] = experiment: Induction of apoptosis in human HCT116 cells assessed as necrotic cells at 500 nM after 48 hrs by Annexin V-FITC/propidium iodide staining-based flow cytometric analysis (reference value: 5.23%); type: functional
# HCT-116 [7] = experiment: Induction of cell cycle arrest in human HCT116 cells assessed as accumulation at G2/M phase at 500 nM after 24 hrs by propidium iodide/RNase staining-based FACS analysis; type: functional
# Method in brief: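 HCT116 cells cultured overnight in 6-well plates, exposed to compound at various concentrations for 24 h; FxCycle PI/RNase staining and flow cytometry for cell cycle phase distribution.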
# THP-1 = experiment: Antiproliferative activity against human THP1 cells after 96 hrs by MTT assay; type: functional, cell-based; details: THP-1, 96 h
# K562 = experiment: Antiproliferative activity against human K562 cells after 96 hrs by MTT assay; type: functional, cell-based; details: K562, 96 h
# MCF7 = experiment: Antiproliferative activity against human MCF7 cells after 96 hrs by MTT assay; type: functional, cell-based; details: MCF7, 96 h
# MDA-MB-453 = experiment: Antiproliferative activity against human MDA-MB-453 cells after 96 hrs by MTT assay; type: functional, cell-based; details: MDA-MB-453, 96 h
# HCT-8 = experiment: Antiproliferative activity against human HCT8 cells after 96 hrs by MTT assay; type: functional, cell-based; details: HCT-8, 96 h
# U-87 MG = experiment: Antiproliferative activity against human U87 cells after 96 hrs by MTT assay; type: functional, cell-based, U-87MG ATCC
# NCI-H460 = experiment: Antiproliferative activity against human NCI-H460 cells after 96 hrs by MTT assay; type: functional, cell-based; details: NCI-H460, 96 h
# NCI-H1299 = experiment: Antiproliferative activity against human NCI-H1299 cells after 96 hrs by MTT assay; type: functional, cell-based; details: NCI-H1299, 96 h
# Capan-2 = experiment: Antiproliferative activity against human Capan2 cells after 96 hrs by MTT assay; type: functional, cell-based; details: Capan-2, 96 h
# SW1990 = experiment: Antiproliferative activity against human SW1990 cells after 96 hrs by MTT assay; type: functional, cell-based; details: SW1990, 96 h
# DU-145 = experiment: Antiproliferative activity against human DU145 cells after 96 hrs by MTT assay; type: functional, cell-based; details: DU-145, 96 h
# HGC-27 = experiment: Antiproliferative activity against human HGC27 cells after 96 hrs by MTT assay; type: functional, cell-based; details: HGC-27, 96 h
# HepG2 = experiment: Antiproliferative activity against human HepG2 cells after 96 hrs by MTT assay; type: functional, cell-based; details: HepG2, 96 h
# Huh-7 = experiment: Antiproliferative activity against human HuH7 cells after 96 hrs by MTT assay; type: functional, cell-based; details: Huh-7, 96 h
# Bel-7402 = experiment: Antiproliferative activity against human Bel7402 cells after 96 hrs by MTT assay; type: functional, cell-based; details: Bel-7402, 96 h
# Sequence of Phosphatidylinositol 4,5-bisphosphate 3-kinase catalytic subunit alpha isoform (P42336 whole entry, canonical isoform): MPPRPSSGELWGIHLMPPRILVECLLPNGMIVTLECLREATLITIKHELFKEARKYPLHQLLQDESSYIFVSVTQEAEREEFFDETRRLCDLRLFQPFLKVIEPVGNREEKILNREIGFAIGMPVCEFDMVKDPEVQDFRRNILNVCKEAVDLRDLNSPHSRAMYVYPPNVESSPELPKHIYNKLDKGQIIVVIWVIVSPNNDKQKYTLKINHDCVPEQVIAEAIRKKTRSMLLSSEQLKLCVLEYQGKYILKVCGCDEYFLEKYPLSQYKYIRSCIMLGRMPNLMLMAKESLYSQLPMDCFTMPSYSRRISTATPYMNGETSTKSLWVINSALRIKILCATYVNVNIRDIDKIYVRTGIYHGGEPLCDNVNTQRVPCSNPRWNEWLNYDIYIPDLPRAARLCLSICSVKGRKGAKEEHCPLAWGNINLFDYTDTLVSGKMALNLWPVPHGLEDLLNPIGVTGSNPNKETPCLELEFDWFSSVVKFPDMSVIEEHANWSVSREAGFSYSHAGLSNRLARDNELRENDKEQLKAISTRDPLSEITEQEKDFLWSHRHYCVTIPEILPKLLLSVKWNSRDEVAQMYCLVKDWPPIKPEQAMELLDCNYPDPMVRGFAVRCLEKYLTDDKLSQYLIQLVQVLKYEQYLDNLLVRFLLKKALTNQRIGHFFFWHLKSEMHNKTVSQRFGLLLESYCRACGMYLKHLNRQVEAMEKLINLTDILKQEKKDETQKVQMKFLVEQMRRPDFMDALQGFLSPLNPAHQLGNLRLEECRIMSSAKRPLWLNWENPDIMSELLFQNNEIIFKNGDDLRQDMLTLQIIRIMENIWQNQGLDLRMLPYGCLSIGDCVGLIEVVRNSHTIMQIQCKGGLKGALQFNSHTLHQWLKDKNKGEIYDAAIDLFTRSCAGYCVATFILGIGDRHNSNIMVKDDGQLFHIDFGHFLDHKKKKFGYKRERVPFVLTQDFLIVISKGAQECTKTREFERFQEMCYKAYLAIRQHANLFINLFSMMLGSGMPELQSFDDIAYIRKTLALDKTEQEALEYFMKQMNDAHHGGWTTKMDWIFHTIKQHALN
# Sequence of Histone deacetylase 1 (Q13547 whole entry, canonical isoform): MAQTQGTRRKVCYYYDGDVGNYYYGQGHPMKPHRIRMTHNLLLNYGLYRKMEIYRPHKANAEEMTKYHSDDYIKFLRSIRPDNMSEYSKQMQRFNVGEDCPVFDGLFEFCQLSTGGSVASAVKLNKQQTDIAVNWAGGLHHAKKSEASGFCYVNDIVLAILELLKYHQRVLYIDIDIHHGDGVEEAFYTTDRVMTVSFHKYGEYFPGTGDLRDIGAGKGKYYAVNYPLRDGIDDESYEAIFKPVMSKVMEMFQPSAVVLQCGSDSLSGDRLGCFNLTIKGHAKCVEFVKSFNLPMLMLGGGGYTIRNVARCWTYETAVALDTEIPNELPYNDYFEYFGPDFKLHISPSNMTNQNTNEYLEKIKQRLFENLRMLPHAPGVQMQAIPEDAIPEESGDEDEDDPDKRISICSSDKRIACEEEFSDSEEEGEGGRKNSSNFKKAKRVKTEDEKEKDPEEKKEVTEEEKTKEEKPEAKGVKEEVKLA
SMILES,IC50 (HCT-116 [1]),IC50 (Histone deacetylase 1),IC50 [2],other results
COc1ccc(-c2cc(OCCCC(=O)NO)c3ncnc(C)c3c2)cn1,> 10 µM,0.091 µM,0.073 µM,
COc1ncc(-c2cc(OCCCCCC(=O)NO)c3ncnc(C)c3c2)cc1NS(C)(=O)=O,> 10 µM,0.042 µM,0.0051 µM,
COc1ncc(-c2cc(OCCCCCCCC(=O)NO)c3ncnc(C)c3c2)cc1NS(C)(=O)=O,3.4 µM,0.0021 µM,0.0039 µM,
Nc1cc(C(F)(F)F)c(-c2cc(N3CCOCC3)nc(N3CCOCC3)n2)cn1 [BUPARLISIB],1.3 µM,,,Activity (HCT-116 [3]): 84.7%; Activity (HCT-116 [4]): 5.22%; Activity (HCT-116 [5]): 6.61%; Activity (HCT-116 [6]): 3.46%; Activity (HCT-116 [7]): Active; IC50 (THP-1): 12 µM; IC50 (K562): 7.9 µM; IC50 (MCF7): 5.7 µM; IC50 (MDA-MB-453): 0.37 µM; IC50 (HCT-8): 1.7 µM; IC50 (U-87 MG): 4.8 µM; IC50 (NCI-H460): 3.2 µM; IC50 (NCI-H1299): 3.6 µM; IC50 (Capan-2): 42 µM; IC50 (SW1990): 1.3 µM; IC50 (DU-145): 45 µM; IC50 (HGC-27): 0.99 µM; IC50 (HepG2): 3.2 µM; IC50 (Huh-7): 2 µM; IC50 (Bel-7402): 13 µM
COc1ncc(-c2cc(OCCCCCCC(=O)NO)c3ncnc(C)c3c2)cc1NS(=O)(=O)c1ccc(F)cc1F,7.2 µM,0.0063 µM,0.00069 µM,
COc1ncc(-c2cc(OCCCCCCCCC(=O)NO)c3ncnc(C)c3c2)cc1NS(=O)(=O)c1ccc(F)cc1F,4 µM,0.0089 µM,0.0009 µM,
COc1ccc(-c2cc(OCC(=O)NO)c3ncnc(C)c3c2)cn1,> 10 µM,0.166 µM,0.068 µM,
COc1ncc(-c2cc(OCCCCCCCCC(=O)NO)c3ncnc(C)c3c2)cc1NS(C)(=O)=O,11 µM,0.0049 µM,0.004 µM,

# Stronger by IC50 (HCT-116 [1]), values ahead:
IC50 (HCT-116 [1]),IC50 (Histone deacetylase 1),IC50 [2],SMILES,other results
0.54 µM,0.03 µM,0.058 µM,COc1ccc(-c2cc(OCCCCCC(=O)NO)c3ncnc(C)c3c2)cn1,
0.35 µM,0.303 µM,0.0006 µM,COc1ncc(-c2cc(OCCCCC(=O)NO)c3ncnc(C)c3c2)cc1NS(=O)(=O)c1ccc(F)cc1F,
0.022 µM,0.0021 µM,0.195 µM,CCN(CCOc1cc(-c2ccc(OC)nc2)cc2c(C)ncnc12)c1ncc(C(=O)NO)cn1,
0.53 µM,0.0017 µM,0.0018 µM,COc1ncc(-c2cc(OCCN(C)c3ncc(C(=O)NO)cn3)c3ncnc(C)c3c2)cc1NS(=O)(=O)c1ccc(F)cc1F,
0.005 µM,,,COc1ccc(-c2nc(N3CCOCC3)c3sc(CN(C)c4ncc(C(=O)NO)cn4)cc3n2)cn1 [FIMEPINOSTAT],IC50 (K562): 0.28 µM; IC50 (MCF7): 0.041 µM; IC50 (MDA-MB-453): 0.009 µM; IC50 (HCT-8): 0.005 µM; IC50 (U-87 MG): 0.007 µM; IC50 (NCI-H460): 0.15 µM; IC50 (NCI-H1299): 0.025 µM; IC50 (Capan-2): 0.007 µM; IC50 (SW1990): 0.18 µM; IC50 (DU-145): 0.56 µM; IC50 (HGC-27): 0.041 µM; IC50 (HepG2): 0.015 µM; IC50 (Huh-7): 0.56 µM; IC50 (Bel-7402): 0.013 µM
0.039 µM,0.0026 µM,0.072 µM,CCN(CCOc1cc(-c2cnc(OC)c(F)c2)cc2c(C)ncnc12)c1ncc(C(=O)NO)cn1,
0.03 µM,0.0013 µM,0.073 µM,COc1ncc(-c2cc(OCCN(C)c3ncc(C(=O)NO)cn3)c3ncnc(C)c3c2)cc1F,
0.039 µM,0.0016 µM,0.082 µM,COc1ccc(-c2cc(OCCN(c3ncc(C(=O)NO)cn3)C(C)C)c3ncnc(C)c3c2)cn1,
0.58 µM,0.0022 µM,0.116 µM,COc1ncc(-c2cc(OCCCCCCCCC(=O)NO)c3ncnc(C)c3c2)cc1F,
0.096 µM,0.002 µM,0.043 µM,COc1ncc(-c2cc(OCCN(c3ncc(C(=O)NO)cn3)C(C)C)c3ncnc(C)c3c2)cc1F,
